The target in one experiment is Adenosine receptor A3 (Homo sapiens, UniProt P0DMS8). Kind of experiment: Displacement of [3H]NECA from human cloned adenosine A3 receptor expressed in human HeLa cells. It counts as cell-based. On the technique in general: Loss of bound radioactivity is the signal in a displacement assay; it reports binding, not function.
Experiment [1] deals with HeLa. Kind of experiment: Selectivity index, ratio of Ki for human cloned adenosine A2A receptor expressed in human HeLa cells to Ki for human cloned adenosine A2B receptor expressed in HEK293 cells. It counts as cell-based. The procedure, abridged: (§1)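 SI is the ratio of Ki values. […] A1 in CHO cells: [3H]DPCPX 2 nM. A2A in HeLa cells: [3H]ZM241385 3 nM. A2B in HEK-293 cells: [3H]DPCPX 25 nM. A3 in HeLa cells: [3H]NECA 30 nM. Filtration and scintillation counting.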

Experiment [2] deals with HeLa. The experiment in a line: Selectivity index, ratio of Ki for human cloned adenosine A3 receptor expressed in human HeLa cells to Ki for human cloned adenosine A2B receptor expressed in HEK293 cells. The experiment is classed as cell-based. The essentials:
as §1

The target in the next experiment is T1, Adenosine receptor A1 (Homo sapiens, UniProt P30542).
T1 sequence (P30542 whole entry): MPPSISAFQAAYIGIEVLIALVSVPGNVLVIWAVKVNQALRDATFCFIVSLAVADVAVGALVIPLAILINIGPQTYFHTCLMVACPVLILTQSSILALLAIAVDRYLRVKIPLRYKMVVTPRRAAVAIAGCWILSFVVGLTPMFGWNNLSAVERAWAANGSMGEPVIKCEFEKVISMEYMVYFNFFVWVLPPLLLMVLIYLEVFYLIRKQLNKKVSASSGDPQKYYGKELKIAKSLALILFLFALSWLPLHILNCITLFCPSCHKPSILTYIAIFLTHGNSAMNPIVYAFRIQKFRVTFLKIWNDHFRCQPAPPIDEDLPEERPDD
Kind of experiment: Displacement of [3H]DPCPX from human cloned adenosine A1 receptor expressed in CHO cells. It counts as cell-based.

In experiment [3] the target is Adenosine receptor A2a (Homo sapiens, UniProt P29274). Kind of experiment: Displacement of [3H]ZM241385 from human cloned adenosine A2A receptor expressed in human HeLa cells. It counts as cell-based.
In experiment [4] the target is T2, Adenosine receptor A2b (Homo sapiens, UniProt P29275).
T2 sequence (P29275 whole entry): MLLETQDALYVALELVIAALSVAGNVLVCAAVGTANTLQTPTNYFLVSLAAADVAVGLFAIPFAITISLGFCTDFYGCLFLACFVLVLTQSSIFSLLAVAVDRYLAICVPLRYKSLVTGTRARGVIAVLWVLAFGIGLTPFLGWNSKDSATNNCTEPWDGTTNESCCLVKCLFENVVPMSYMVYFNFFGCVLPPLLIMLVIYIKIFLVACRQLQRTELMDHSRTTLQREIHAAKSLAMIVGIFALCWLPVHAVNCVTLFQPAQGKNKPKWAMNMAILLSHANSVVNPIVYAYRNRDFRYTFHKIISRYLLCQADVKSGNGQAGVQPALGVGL
Kind of experiment: Displacement of [3H]DPCPX from human cloned adenosine A2B receptor expressed in HEK293 cells. The experiment is classed as cell-based.

The target in experiment [5] is T3, Adenosine receptor A2b (Rattus norvegicus, UniProt P29276).
T3 sequence (P29276 whole entry): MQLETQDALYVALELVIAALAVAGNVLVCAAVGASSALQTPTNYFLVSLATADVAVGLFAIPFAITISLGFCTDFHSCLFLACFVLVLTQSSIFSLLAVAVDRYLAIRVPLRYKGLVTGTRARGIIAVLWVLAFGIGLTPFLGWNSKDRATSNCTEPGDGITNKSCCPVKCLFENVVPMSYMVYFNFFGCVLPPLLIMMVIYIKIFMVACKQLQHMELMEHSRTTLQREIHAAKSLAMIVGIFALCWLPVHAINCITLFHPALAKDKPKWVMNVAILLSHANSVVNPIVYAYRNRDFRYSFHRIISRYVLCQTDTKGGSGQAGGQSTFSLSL
The experiment in a line: Antagonist activity at adenosine A2B receptor in Wistar-Kyoto rat distal colon. Conditions: read-out: pA2 (converted).

In experiment [6] the target is Adenosine receptor A2a (Rattus norvegicus, UniProt P30543). Kind of experiment: Antagonist activity at adenosine A2A receptor in Sprague-Dawley rat aorta assessed as inhibition of phenylephrine-induced contraction. The experiment is classed as functional, tissue-based. To be noted: read-out: pA2 (converted). The procedure, abridged: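 Aorta from male Sprague-Dawley rats (200–250 g), cut into 4 mm rings in Krebs solution at 37 °C with carbogen, 2 g basal tension, stabilised 60 min. Rings were contracted with phenylephrine, then antagonist was incubated for 30 min before cumulative NECA relaxation curves. pA2 = log((EC50'/EC50) − 1) − log C, from NECA EC50 with and without antagonist.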

Another experiment relates to HEK293. Kind of experiment: Selectivity index, ratio of Ki for human cloned adenosine A1 receptor expressed in CHO cells to Ki for human cloned adenosine A2B receptor expressed in HEK293 cells. The experiment is classed as cell-based. The essentials: as §1

Adenosine receptor A3, sequence (P0DMS8 whole entry): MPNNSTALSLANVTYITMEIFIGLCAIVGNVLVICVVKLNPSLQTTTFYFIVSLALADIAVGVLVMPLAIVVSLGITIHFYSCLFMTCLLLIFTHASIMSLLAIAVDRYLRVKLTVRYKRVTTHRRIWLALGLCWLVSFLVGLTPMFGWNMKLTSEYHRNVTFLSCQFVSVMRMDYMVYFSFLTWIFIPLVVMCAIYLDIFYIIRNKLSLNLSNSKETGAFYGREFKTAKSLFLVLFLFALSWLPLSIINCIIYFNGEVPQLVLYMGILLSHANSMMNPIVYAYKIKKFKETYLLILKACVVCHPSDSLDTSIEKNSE
Adenosine receptor A2a (Homo sapiens, UniProt P29274), sequence (P29274 whole entry): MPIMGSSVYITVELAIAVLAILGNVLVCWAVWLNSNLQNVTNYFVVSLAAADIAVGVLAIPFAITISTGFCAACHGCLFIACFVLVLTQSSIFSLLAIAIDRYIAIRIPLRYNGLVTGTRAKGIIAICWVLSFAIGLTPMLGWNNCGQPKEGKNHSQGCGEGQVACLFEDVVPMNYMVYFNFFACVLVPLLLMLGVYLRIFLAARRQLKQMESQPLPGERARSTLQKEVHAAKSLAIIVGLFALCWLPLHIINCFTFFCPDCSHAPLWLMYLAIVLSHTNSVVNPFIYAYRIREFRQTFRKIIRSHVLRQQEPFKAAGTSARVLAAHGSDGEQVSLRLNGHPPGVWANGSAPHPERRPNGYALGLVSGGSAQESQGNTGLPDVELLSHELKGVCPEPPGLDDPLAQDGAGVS
Adenosine receptor A2a (Rattus norvegicus, UniProt P30543), sequence (P30543 whole entry): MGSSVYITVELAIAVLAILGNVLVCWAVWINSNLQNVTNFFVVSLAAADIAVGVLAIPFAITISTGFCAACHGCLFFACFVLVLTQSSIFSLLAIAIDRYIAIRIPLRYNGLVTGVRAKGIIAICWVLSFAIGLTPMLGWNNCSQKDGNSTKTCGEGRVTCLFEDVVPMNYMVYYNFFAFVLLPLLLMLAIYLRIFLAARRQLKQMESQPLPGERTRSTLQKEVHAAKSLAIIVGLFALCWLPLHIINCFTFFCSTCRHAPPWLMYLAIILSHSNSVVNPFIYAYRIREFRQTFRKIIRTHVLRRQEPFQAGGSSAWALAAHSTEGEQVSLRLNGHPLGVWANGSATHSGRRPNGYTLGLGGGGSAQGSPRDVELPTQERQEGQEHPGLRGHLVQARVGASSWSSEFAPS

As for `CCCn1c(=O)c2[nH]c(-c3ccc(OCC(=O)Nc4ccc(Br)cc4)cc3)c(O)c2n(CCC)c1=O`, the inhibitory constant (Ki) at Adenosine receptor A3 amounted to 1290 nM; at Adenosine receptor A1, 79 nM; at Adenosine receptor A2a [3], 100 nM; on Adenosine receptor A2b [4] it was 1 nM. For the same compound, the Ratio Ki in the experiment on HeLa [1] is 100; in the experiment on HeLa [2] it was 1290; in the experiment on HEK293 it was 79. For the same compound, the Kb is 0.468 nM on Adenosine receptor A2b [5] and 224 nM at Adenosine receptor A2a [6].

What is called Ki is the equilibrium dissociation constant of an inhibitor or competing ligand from its target. Higher therefore signals weaker binding.

Source of the values: ChEMBL document CHEMBL1142545, “1,3-Dialkyl-8-(hetero)aryl-9-OH-9-deazaxanthines as potent A2B adenosine receptor antagonists: design, synthesis, structure-affinity and structure-selectivity relationships” (Bioorg Med Chem, 2008).
